This is a sample that favours compounds with a hit; in the whole collection about 1.5% have one here.
C2C12 statin: suppressors of simvastatin-induced myotoxicity in C2C12 myotubes. 330,000 compounds, 0.78% hits. AID 602340. ATP luminescence, 48 h; scaled: DMSO 0, geranylgeraniol control 100. rescue of ATP level, % at 7.49 µM;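 active means mean ATP rescue above about 67%, or every replicate alone reaching that limit, limit read from the data, passing the limit was not always enough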;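 further: myotubes were challenged with 10 µM simvastatin during compound exposure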
Mot1-301 SUMO: SUMOylation pathway inhibition by Mot1-301 growth rescue. S. cerevisiae Mot1-301 growth rescue, ATP luminescence, 38.5C; percent above DMSO median, 100 means doubled. growth rescue, % at 18.8 µM. 320,000 compounds, 1% hits;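 active means every valid replicate shows activation above 250% relative to neutral control wells; inactive means the rest, any valid replicate at or below 250%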;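 further: OY570 slx delta 5 strain wells were the positive control but not used for scaling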
Cneo AK release: causes C. neoformans cell lysis | lysis activity, % at 15 µM | 360,000 compounds, 0.2% hits | adenylate kinase release luminescence, 4 h; normalised: neutral wells 0, clomiphene wells 100 | AID 651654;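 active means mean lysis activity across replicates of at least 80%, whatever share of replicates individually reach that level; inactive means mean lysis activity below 80%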
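Schedule: static 4 h at 37 °C with compound, 1 h detection; system: C. neoformans cells; benchmarks: Clomiphene as positive control; buffer or medium: fresh YPD medium; measure: luminescence rise reflecting yeast cell lysis; measured by: luminescent adenylate kinase detection reagent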
Numbers without * were called inactive; nt = not tested or not shown.

SMILES | C2C12 statin | Mot1-301 SUMO | Cneo AK release
C[C@H](CO)N1C[C@H](C)[C@H](CN(C)Cc2ccc(-c3ccccc3)cc2)Oc2ccc(NS(C)(=O)=O)cc2CC1=O | 13.6 | nt | -1.9
NC(=O)CN1CCOCCOCCN(CC(N)=O)CCOCCOCC1 | -3.3 | 2.1 | 1.1
CCCS(=O)(=O)C(=C1NCCO1)S(=O)(=O)CCC | -5.8 | 350.9* | -17.6
COc1ccc(C(=O)NCC(=O)N2CCC(C)CC2)cc1OC | 90.2* | -0.2 | 0.6
Cc1nn(-c2ccccc2)c(N)c1C(c1ccc(C(C)C)cc1)c1c(C)nn(-c2ccccc2)c1N | nt | 408.8* | -0.9
O=C(C[C@H]1CC[C@H]2[C@@H](COC[C@@H](O)CN2S(=O)(=O)c2cccc(Cl)c2)O1)N1CCCCC1 | 10.2 | nt | 0.9
C[C@@H]1CN([C@@H](C)CO)C(=O)c2cccc(NC(=O)NC3CCCCC3)c2O[C@@H]1CN(C)S(C)(=O)=O | 6.8 | nt | -2.6
COc1ccc2[nH]cc(C(=O)CCl)c2c1 | -31.3 | 11.9 | -1.8
CCOC(=O)Cn1c(=O)c2c(nc3n2CCCN3Cc2ccccc2)n(C)c1=O | -3.7 | -17.4 | 1.1
CN(C)CCCNC(=O)C[C@H]1C=C[C@H](NS(=O)(=O)c2ccccc2)[C@@H](CO)O1 | -7.8 | nt | 31.3
O=C(c1ccc(O)cc1)c1ccc(C(=O)c2ccc(O)cc2)cc1 | nt | 37.6 | -1.2
C[C@H](CO)N1C[C@H](C)[C@@H](CN(C)Cc2cccc(F)c2)Oc2ncc(C#CC(C)(C)O)cc2C1=O | -0.6 | nt | nt
CCOC(=O)c1cnn(-c2ccccc2)c1-n1cccc1 | 106.9* | 18.7 | 3.7
C[C@@H]1CN([C@@H](C)CO)C(=O)c2cc(NS(=O)(=O)c3ccc(F)cc3)ccc2O[C@@H](C)CCCCO[C@H]1CN(C)Cc1ccc2c(c1)OCO2 | nt | nt | 15.1
CC(C)CC(C(=O)Nc1oc(-c2ccco2)c(-c2ccco2)c1C#N)N1C(=O)c2ccccc2C1=O (configuration not stated) | 116.9* | 65.7 | -0.9
COC(=O)C[C@H]1C[C@H]2c3cc(NC(=O)Nc4ccc(OC)cc4)ccc3O[C@H]2[C@H](CO)O1 | -4.5 | nt | -4.1
C[C@H]1CN([C@@H](C)CO)C(=O)c2cc(-c3cccnc3)cnc2O[C@H]1CN(C)C(=O)C1CCC1 | 17.0 | nt | -0.9
COc1ccc(-c2nnc(SCC(=O)N3CCCC3)o2)cc1 | -8.4 | -10.0 | nt
CC(=O)c1ccc(NC(=O)c2ccc(CNc3c(N4CCCC4)c(=O)c3=O)cc2)cc1 | nt | 131.6 | 0.7
O=[N+]([O-])c1nn(-c2ccc(Cl)cc2)n(O)c1=NCc1ccncc1 | -3.8 | 116.7 | 0.8
C[C@H]1CN([C@@H](C)CO)C(=O)c2cc(-c3ccc(F)cc3)cnc2O[C@H]1CN(C)C(=O)c1ccccc1F | 14.5 | nt | -6.9
Cc1cc(N2CCN(C)CC2)nc(-c2ccccc2O)n1 | nt | 1.0 | -0.6
CCCN1C(=S)SC(C)(C)C1/[N+]([O-])=C/c1cccnc1 (configuration not stated) | -3.7 | 8.7 | 1.0
COc1ccc(C#Cc2ccc3c(c2)[C@]2(C(=O)N3)[C@H](c3ccc(O)cc3)N3[C@H](c4ccccc4)[C@H](c4ccccc4)OC(=O)[C@H]3[C@@H]2C(=O)N2CCCCCCC2)cc1 | nt | nt | 3.5
O=C(NCCC1=CCCCC1)C1COc2ccccc2O1 (configuration not stated) | 146.3* | 225.8 | -4.3
SMILES | C2C12 statin | Mot1-301 SUMO | Cneo AK release
CCc1ccccc1NC(=O)N[C@@H](C)C(=O)O | -5.0 | 117.6 | 66.9
COCc1[nH]nc2c1C(c1ccsc1)C(C#N)=C(N)O2 (configuration not stated) | nt | -5.1 | nt
C=CCSc1nnc(-c2cc3c(s2)-c2ccccc2CC3)o1 | 146.5* | -2.1 | 1.1
Cc1noc(C)c1NC(=O)N(C)C[C@@H]1Oc2ccc(NC(=O)C3CCCCC3)cc2CC(=O)N([C@@H](C)CO)C[C@@H]1C | -19.2 | nt | 6.5
Cc1nn(CCCC(=O)Nc2ccccn2)c(C)c1[N+](=O)[O-] | nt | 3.5 | nt
Cc1noc(C)c1NC(=O)N(C)C[C@@H]1Oc2ccc(NC(=O)c3ccncc3)cc2C(=O)N([C@H](C)CO)C[C@@H]1C | -8.9 | nt | 1.8
CN1CCN(C(=O)C[C@H]2C[C@H]3c4cc(NC(=O)c5ccc6c(c5)OCO6)ccc4O[C@H]3[C@H](CO)O2)CC1 | 0.0 | nt | -3.9
Cc1cccc(-c2ccc([C@H]3[C@H]4CN(C(=O)c5ccc6c(c5)OCO6)CCCCN4[C@H]3CO)cc2)c1 | -5.8 | nt | -3.0
COCCN(C(=O)COC(=O)CSc1ccccc1)c1c(N)n(Cc2ccccc2)c(=O)[nH]c1=O | nt | 355.7* | nt
C[C@H](CO)N1C[C@H](C)[C@H](CN(C)S(=O)(=O)c2ccccc2)Oc2ccc(NS(=O)(=O)c3ccc(F)cc3)cc2C1=O | 3.6 | nt | 104.1*
CCN1C(=O)/C(=C2\C=Cc3cc(C)ccc3N2CC)OC1=S | 2.0 | nt | -0.8
Cc1nn(C)cc1CNC(=O)Nc1cccc(Cl)c1 | 113.0* | 347.6* | 0.5
COc1cc(C(=O)Oc2ccccc2OC(=O)c2cc(OC)c(OC)c(OC)c2)cc(OC)c1OC | 3.5 | nt | nt
CCc1cnc(N2[C@@H](C#N)[C@H](c3ccc(C#CCC4CCCC4)cc3)[C@@H]2CO)s1 | 16.8 | nt | 1.5
CN(C)CCCNC(=O)C[C@@H]1C=C[C@H](NS(=O)(=O)c2ccc(F)cc2)[C@@H](CO)O1 | -8.4 | nt | 1.8
C/C=C/c1ccc2c(c1)O[C@H](CN(C)Cc1ccccn1)[C@@H](C)CN([C@@H](C)CO)S2(=O)=O | -22.8 | nt | -1.2
Cc1cc(Cl)ccc1NC(=S)NCc1ccc(F)cc1 | 17.9 | -0.8 | 92.8*
O=C(C(=O)c1ccc(O)cc1)c1ccccc1 | -6.5 | 356.3* | nt
Cc1ccccc1N1CCN(C2CCCN(C(=O)CCC(=O)N(C)C)C2)CC1 (configuration not stated) | -0.1 | 293.9* | 5.0
C[C@H](CO)N1C[C@H](C)[C@@H](CN(C)C(=O)CCCN(C)C)OCCCC[C@H](C)Oc2ccc(NC(=O)Nc3ccc(F)cc3)cc2C1=O | nt | nt | 0.7
CCOC(=O)C(C)C1(O)c2ccccc2-c2ncccc21 (configuration not stated) | 106.2* | nt | 0.0
O=C(C[C@@H]1C=C[C@H](NC(=O)C2CCOCC2)[C@H](CO)O1)NCC1CC1 | -16.0 | nt | -1.3
Cc1ccc(-c2csc(NC(=O)c3ccc(-c4ccccc4)cc3)n2)o1 | 88.7* | 0.0 | -4.0
COc1cccc2cc(C(=O)NCc3ccco3)c(=O)oc12 | nt | -6.9 | nt
